The source made the active and inactive calls. The calls are words filed in the database; no cut-off is given here.
How the values were obtained:
Saccharomyces cerevisiae = experiment: Anti-prion activity against [URE3] protein in Saccharomyces cerevisiae SB34 at 100 uM measured after 24 hrs by fluorimetry analysis
Outline: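 Whole-cell yeast assay for curing of the [URE3] prion at a single concentration of 100 μM, scored as yes/no curing. Guanabenz was run as the positive control.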

[1] = Anti-prion activity against [PSI+] protein in Saccharomyces cerevisiae STRg6 measured after 24 hrs by fluorimetry analysis
Outline: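 Whole-cell yeast assay for curing of the [PSI+] prion, which depends on compound uptake across the cell membrane. EC50 (μM) reported ± SE. Guanabenz was run as the positive control.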

Row | Compound | Activity (Saccharomyces cerevisiae) | EC50 [1] [µM]
1 | COc1c(Br)cc(C[C@H](O)C(=O)c2cc(Br)c(O)c(Br)c2)cc1Br | Active | 33
2 | COC1=C(c2cc(Br)c(O)c(Br)c2)[C@H](Cc2cc(Br)c(OC)c(Br)c2)OC1=O | Active | 67
3 | COc1ccc(C[C@@H]2OC(=O)C(O)=C2c2cc(Br)c(O)c(Br)c2)cc1Br | Active | 23
4 | COC1=C(c2cc(Br)c(O)c(Br)c2)[C@H](Cc2ccc(OC)c(Br)c2)OC1=O | Active | 65
5 | COc1c(Br)cc(C[C@@H]2OC(=O)C(O)=C2c2cc(Br)c(O)c(Br)c2)cc1Br | Active | 34
6 | N=C(N)N/N=C/c1c(Cl)cccc1Cl [GUANABENZ] | Active | 26
7 | COc1ccc(C[C@H](O)C(=O)c2cc(Br)c(O)c(Br)c2)cc1Br | Active | 29

Reference: ChEMBL document CHEMBL4321801, “Anti-prion Butenolides and Diphenylpropanones from the Australian Ascidian Polycarpa procera” (J Nat Prod, 2019)
